Test [1] deals with Serine/threonine-protein kinase 26 (Homo sapiens) (UniProt Q9P289). Put plainly: Inhibition of MST4 Lys1 labeling site in human A-375 cells at 5 uM by KiNativ Profiling analysis relative to control. In kind it is cell-based.
The target of test [2] is Mitogen-activated protein kinase kinase kinase kinase 4 (Homo sapiens, UniProt O95819). Put plainly: Inhibition of ZC1/HGK Lys1 labeling site in human A-375 cells at 0.5 uM by KiNativ Profiling analysis relative to control. In kind it is cell-based.
Test [3] addresses Serine/threonine-protein kinase WNK1 (Homo sapiens) (UniProt Q9H4A3). In words: Inhibition of Wnk1 ACT labeling site in human A-375 cells at 0.05 uM by KiNativ Profiling analysis relative to control. It counts as cell-based.
For test [4], the target named is T1, Inhibitor of nuclear factor kappa-B kinase subunit epsilon (Homo sapiens) (UniProt Q14164).
T1 sequence (whole entry): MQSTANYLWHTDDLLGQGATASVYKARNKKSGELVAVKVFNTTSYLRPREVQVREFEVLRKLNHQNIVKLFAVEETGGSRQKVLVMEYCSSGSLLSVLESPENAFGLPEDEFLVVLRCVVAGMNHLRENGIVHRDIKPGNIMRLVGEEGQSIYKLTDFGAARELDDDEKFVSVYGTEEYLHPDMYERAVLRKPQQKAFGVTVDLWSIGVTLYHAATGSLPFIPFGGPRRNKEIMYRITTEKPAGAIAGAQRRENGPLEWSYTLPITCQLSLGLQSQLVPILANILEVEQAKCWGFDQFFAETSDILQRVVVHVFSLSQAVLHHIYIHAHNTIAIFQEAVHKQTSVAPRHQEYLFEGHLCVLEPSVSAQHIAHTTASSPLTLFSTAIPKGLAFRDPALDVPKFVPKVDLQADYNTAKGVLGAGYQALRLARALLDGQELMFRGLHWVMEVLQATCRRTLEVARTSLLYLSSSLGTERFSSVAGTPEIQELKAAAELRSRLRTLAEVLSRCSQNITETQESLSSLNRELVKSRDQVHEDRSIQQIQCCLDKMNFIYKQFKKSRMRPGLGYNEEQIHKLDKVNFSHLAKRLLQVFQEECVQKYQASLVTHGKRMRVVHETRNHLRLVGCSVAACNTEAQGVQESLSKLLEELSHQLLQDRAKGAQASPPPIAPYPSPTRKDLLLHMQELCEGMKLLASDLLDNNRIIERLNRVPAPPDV
In words: Inhibition of IKKe Lys2 labeling site in human A-375 cells at 0.05 uM by KiNativ Profiling analysis relative to control. In kind it is cell-based.

Test [5] concerns the target Serine/threonine-protein kinase B-raf (Homo sapiens, UniProt P15056). In words: Inhibition of BRAF (unknown origin) Lys2 labeling site by KiNativ Profiling analysis.
Test [6] concerns the target Cyclin-dependent kinase 16 (Homo sapiens) (UniProt Q00536). In words: Inhibition of PCTAIRE1 Lys1 labeling site in human A-375 cells at 5 uM by KiNativ Profiling analysis relative to control. It counts as cell-based.
Test [7] addresses T2, Serine/threonine-protein kinase 3 (Homo sapiens) (UniProt Q13188).
T2 sequence (whole entry): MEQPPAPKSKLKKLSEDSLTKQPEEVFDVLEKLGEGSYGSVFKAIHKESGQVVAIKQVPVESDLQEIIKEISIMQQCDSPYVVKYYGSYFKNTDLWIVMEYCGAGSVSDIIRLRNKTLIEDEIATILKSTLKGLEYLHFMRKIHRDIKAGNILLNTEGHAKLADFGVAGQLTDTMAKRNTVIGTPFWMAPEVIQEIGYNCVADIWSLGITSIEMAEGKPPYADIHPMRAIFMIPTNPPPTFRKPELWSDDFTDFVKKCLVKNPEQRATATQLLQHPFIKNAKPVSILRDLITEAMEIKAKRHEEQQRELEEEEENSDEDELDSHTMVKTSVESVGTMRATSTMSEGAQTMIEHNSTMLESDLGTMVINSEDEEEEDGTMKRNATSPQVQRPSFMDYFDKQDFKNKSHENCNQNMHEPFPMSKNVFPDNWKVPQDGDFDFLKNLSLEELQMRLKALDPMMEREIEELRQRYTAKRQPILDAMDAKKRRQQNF
Put plainly: Inhibition of MST2 Lys1 labeling site in human A-375 cells at 0.05 uM by KiNativ Profiling analysis relative to control. It counts as cell-based.

In test [8] the target is Focal adhesion kinase 1 (Homo sapiens) (UniProt Q05397). Put plainly: Inhibition of FAK Lys1 labeling site in human A-375 cells at 0.5 uM by KiNativ Profiling analysis relative to control. In kind it is cell-based. A digest of the protocol:
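Live A375 melanoma cells were treated with compound at 5 or 0.5 μM, then lysed. Lysates were labeled with a lysine-reactive ATP or ADP-biotin probe. Read-out was the compound's protection of kinase labeling sites from probe labeling (KiNativ).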

Test [9] has as its target Interleukin-1 receptor-associated kinase 1 (Homo sapiens) (UniProt P51617). In words: Inhibition of IRAK1 Lys2 labeling site in human A-375 cells at 5 uM by KiNativ Profiling analysis relative to control. It counts as cell-based.
Test [10] concerns the target T3, Phosphatidylinositol 5-phosphate 4-kinase type-2 gamma (Homo sapiens) (UniProt Q8TBX8).
T3 sequence (whole entry): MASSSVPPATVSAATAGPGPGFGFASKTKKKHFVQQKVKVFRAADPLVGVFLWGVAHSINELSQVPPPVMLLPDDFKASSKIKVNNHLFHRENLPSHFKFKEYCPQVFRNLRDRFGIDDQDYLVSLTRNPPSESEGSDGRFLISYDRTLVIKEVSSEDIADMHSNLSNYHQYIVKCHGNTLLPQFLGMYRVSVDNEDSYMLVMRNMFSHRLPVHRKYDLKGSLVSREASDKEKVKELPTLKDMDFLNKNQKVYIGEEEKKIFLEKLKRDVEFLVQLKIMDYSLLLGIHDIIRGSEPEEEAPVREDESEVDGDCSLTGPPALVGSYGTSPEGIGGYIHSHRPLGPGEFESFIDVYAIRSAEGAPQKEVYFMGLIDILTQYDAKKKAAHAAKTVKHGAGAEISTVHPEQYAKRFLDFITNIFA
In words: Inhibition of PIP4K2C ATP labeling site harbouring VKELPTLKDMDFLNK in human A-375 cells at 0.05 uM by KiNativ Profiling analysis relative to control. In kind it is cell-based.

Test [11] deals with Serine/threonine-protein kinase SMG1 (Homo sapiens) (UniProt Q96Q15). In words: Inhibition of SMG1 ATP labeling site harbouring SYPYLFKGLEDLHLDER in human A-375 cells at 0.5 uM by KiNativ Profiling analysis relative to control. In kind it is cell-based. A digest of the protocol:
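Live A375 melanoma cells treated with compound at 5 or 0.5 μM, then lysed. Lysate kinases were labeled with a lysine-reactive ATP or ADP-biotin probe. Inhibition was read as protection of labeling sites from the probe.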

Test [12] deals with DNA-PK/Ku70/Ku85 (Homo sapiens) (UniProt P78527+P12956+P13010). Put plainly: Inhibition of DNAPK ATP labeling site harbouring EHPFLVKGGEDLR in human A-375 cells at 0.5 uM by KiNativ Profiling analysis relative to control. It counts as cell-based. In short, it runs like this:
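Live A375 melanoma cells were treated with compound at 0.5 or 5 μM, then lysed. Lysates were labeled with a lysine-reactive ATP or ADP-biotin probe. The read-out was protection of each kinase probe-labeling site from labeling, relative to control.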

Molecules are shown by their SMILES.

Sequence of Mitogen-activated protein kinase kinase kinase kinase 4 (O95819 2-1239 limits assumed): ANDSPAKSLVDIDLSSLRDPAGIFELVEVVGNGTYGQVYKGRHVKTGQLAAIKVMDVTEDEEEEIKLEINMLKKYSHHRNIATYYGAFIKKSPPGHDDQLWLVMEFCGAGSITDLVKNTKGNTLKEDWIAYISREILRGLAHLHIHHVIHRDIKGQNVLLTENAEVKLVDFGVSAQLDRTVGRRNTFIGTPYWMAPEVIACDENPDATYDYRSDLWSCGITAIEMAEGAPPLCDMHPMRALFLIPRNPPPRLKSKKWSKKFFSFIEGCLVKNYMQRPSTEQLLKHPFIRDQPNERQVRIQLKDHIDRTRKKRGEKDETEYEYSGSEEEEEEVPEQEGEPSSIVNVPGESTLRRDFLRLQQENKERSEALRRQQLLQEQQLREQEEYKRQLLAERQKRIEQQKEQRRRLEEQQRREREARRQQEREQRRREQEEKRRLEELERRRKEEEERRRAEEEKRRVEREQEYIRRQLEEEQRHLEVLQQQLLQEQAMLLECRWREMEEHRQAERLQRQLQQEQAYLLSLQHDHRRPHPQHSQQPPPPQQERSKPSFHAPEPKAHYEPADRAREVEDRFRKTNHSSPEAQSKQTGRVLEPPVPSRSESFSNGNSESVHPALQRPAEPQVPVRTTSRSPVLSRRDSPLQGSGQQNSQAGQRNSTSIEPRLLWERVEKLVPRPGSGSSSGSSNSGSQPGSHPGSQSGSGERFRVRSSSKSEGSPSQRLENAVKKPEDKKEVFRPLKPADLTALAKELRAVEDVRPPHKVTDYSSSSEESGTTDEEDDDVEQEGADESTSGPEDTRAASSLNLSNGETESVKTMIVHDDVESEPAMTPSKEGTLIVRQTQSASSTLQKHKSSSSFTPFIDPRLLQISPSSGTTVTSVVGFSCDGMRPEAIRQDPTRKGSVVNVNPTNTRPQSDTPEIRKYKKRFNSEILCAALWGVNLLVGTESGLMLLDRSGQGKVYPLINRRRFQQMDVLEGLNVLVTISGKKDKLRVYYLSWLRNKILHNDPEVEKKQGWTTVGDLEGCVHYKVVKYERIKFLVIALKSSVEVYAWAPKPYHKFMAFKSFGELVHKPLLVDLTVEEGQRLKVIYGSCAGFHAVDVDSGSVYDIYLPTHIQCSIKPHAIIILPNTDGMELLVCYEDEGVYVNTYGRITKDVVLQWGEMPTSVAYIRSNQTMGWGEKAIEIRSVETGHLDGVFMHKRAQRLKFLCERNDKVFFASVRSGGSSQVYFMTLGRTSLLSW
Sequence of Serine/threonine-protein kinase 26 (Homo sapiens) (Q9P289 2-416 limits assumed): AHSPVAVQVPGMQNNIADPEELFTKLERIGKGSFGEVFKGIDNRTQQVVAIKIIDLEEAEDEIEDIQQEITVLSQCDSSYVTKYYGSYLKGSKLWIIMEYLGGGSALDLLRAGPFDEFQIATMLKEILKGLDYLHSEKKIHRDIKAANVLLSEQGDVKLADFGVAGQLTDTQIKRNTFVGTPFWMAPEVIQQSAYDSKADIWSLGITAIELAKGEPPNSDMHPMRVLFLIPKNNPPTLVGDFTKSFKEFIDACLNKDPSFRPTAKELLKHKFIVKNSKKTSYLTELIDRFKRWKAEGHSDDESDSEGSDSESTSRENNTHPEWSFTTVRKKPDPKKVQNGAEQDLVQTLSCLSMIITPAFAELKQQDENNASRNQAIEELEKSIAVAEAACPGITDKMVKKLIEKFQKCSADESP
Sequence of Focal adhesion kinase 1 (Homo sapiens) (Q05397 2-1052 limits assumed): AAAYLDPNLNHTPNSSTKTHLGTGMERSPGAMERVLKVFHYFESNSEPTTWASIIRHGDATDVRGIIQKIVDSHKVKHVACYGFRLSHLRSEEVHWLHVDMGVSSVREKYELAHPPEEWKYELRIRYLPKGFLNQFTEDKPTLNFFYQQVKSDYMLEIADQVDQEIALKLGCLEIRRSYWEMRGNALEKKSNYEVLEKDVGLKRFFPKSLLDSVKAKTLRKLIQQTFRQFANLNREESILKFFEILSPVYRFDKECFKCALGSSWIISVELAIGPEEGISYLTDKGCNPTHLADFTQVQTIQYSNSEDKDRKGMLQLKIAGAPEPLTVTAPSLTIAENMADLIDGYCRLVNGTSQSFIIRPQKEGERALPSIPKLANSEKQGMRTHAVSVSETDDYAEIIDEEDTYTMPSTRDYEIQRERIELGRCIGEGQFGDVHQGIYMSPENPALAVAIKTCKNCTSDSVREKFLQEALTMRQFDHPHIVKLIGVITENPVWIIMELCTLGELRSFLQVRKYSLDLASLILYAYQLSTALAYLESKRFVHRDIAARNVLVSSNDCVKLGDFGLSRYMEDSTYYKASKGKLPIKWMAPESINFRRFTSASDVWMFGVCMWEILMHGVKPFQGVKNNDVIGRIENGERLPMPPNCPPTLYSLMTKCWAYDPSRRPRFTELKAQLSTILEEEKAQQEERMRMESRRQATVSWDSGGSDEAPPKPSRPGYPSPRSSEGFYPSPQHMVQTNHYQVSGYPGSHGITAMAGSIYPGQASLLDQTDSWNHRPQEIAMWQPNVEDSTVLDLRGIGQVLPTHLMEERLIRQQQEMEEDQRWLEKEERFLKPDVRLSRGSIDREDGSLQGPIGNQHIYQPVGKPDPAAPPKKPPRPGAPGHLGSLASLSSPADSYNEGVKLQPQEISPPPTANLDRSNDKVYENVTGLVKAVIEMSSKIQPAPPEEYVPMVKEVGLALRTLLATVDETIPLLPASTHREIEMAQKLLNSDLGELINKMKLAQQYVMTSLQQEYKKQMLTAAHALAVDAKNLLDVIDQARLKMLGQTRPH
Sequence of Serine/threonine-protein kinase WNK1 (Homo sapiens) (Q9H4A3 whole entry, looked up): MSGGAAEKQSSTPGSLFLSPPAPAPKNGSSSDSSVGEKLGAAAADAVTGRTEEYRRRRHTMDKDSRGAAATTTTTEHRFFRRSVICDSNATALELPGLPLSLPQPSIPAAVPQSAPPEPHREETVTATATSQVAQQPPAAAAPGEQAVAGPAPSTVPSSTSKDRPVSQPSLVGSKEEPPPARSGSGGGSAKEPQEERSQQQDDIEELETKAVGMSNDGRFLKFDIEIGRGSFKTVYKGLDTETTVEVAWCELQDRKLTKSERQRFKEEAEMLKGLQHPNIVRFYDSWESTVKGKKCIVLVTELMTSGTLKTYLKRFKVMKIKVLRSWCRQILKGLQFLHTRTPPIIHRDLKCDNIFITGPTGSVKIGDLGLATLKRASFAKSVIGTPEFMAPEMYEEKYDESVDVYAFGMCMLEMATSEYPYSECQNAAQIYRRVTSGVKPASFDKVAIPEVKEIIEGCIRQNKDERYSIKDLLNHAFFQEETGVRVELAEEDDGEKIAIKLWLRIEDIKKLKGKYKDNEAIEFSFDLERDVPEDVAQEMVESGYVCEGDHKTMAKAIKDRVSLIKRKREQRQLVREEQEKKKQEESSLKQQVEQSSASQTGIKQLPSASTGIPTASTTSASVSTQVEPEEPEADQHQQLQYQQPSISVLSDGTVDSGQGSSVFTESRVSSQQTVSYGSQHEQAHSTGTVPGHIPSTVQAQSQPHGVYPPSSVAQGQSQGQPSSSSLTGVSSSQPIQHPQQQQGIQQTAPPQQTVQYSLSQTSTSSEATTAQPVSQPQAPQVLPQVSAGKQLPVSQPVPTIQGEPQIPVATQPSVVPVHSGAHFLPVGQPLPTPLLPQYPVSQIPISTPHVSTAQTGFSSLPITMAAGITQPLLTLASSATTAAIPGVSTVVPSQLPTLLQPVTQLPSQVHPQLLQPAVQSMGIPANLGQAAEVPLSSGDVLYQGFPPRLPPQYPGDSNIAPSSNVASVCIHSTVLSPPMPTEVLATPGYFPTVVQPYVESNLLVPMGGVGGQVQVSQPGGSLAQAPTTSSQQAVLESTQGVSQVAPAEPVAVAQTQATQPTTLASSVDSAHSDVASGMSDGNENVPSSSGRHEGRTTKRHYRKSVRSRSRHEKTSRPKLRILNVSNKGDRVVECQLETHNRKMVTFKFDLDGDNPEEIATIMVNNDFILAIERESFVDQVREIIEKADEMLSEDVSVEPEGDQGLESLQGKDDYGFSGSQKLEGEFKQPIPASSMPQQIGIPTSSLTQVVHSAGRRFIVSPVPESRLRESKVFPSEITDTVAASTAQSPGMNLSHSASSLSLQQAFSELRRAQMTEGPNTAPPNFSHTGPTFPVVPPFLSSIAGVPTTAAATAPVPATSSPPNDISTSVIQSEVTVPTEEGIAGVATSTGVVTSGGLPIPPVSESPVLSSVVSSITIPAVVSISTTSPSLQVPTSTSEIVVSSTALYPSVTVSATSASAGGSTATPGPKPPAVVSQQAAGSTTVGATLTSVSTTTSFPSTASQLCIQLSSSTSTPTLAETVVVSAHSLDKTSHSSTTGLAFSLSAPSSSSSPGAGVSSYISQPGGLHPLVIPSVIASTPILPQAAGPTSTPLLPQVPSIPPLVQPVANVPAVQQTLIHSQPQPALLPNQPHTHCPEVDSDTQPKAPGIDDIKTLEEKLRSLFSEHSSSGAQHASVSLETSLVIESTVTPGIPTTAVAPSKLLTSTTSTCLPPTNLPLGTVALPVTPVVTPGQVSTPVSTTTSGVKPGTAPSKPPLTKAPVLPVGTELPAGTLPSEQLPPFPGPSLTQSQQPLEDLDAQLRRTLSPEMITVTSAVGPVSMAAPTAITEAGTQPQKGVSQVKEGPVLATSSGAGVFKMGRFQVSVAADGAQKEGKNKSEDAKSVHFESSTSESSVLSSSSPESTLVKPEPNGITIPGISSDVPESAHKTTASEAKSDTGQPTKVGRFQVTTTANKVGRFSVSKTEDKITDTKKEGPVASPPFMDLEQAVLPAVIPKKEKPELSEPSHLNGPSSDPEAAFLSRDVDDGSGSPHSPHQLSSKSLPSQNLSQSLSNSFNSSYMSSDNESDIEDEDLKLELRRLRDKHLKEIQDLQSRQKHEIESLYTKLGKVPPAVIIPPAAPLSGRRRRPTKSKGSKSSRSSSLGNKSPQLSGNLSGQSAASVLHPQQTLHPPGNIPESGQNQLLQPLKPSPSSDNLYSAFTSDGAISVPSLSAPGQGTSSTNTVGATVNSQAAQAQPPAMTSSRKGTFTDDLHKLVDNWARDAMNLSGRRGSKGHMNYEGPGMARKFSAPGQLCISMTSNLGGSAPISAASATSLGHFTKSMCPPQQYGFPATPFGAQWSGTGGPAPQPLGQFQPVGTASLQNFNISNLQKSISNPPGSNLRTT

In the case of `CCN1CCN(Cc2ccc(NC(=O)c3ccc(C)c(/C=C/c4cnc5[nH]ccc5c4OC)c3)cc2C(F)(F)F)CC1`, the inhibition in [1] is -6.1%; in test [2] it was 26.3%; in [3], 10.1%; in test [4], 19.8%; in test [6], 32.1%; in test [7], 9.2%. Moreover, the inhibition in [8] was -2%; in test [9], 61.1%; in test [10], -7.3%; in test [11], 33.7%; in test [12], 13.8%. In addition, the IC50 in [5] was > 10 µM.
Regarding `CCN1CCN(Cc2ccc(NC(=O)c3ccc(C)c(Oc4ccnc5[nH]ccc45)c3)cc2C(F)(F)F)CC1`, the inhibition in [1] was 1.1%; in test [2] it was 75.6%; in test [3] it was 10.3%; in test [4], 29.2%; in test [6], 72.6%; in [7] it was -6.5%. The inhibition in test [8] is 9.3%; in test [9], 7.4%; in test [10], -1.1%; in [11] it was 3%; in [12], 3.2%. Besides, in test [5], the IC50 was > 10 µM.

These data come from ChEMBL document CHEMBL5696442, “Discovery of type II inhibitors of TGFβ-activated kinase 1 (TAK1) and mitogen-activated protein kinase kinase kinase kinase 2 (MAP4K2)” (J Med Chem, 2015).
